Laboratory results from the array DNA melting data of Ke et al. (doi:10.1101/2024.01.08.574731).

Legend:
[1] = folding enthalpy; higher = less favourable; fluorescence melt of hairpins on a sequencing array, two-state fit; settings: sodium 0.088 M
Outline: (§1)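 In 50 mM Na-HEPES pH 8.0 containing 25 mM NaCl, hairpins from the library on a sequenced MiSeq flow cell were imaged for Cy3 fluorescence at 2.5 °C steps up to 60 °C, with Cy3 and quencher oligos annealed. After normalisation to pre-quench Cy3 and to control constructs, two-state fits with bootstrapping gave melting temperature and folding enthalpy. Four replicates were combined by inverse-variance weighting, and fitted temperatures were shifted up by 9.35 °C to match UV melts.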

[2] = melting temperature; fluorescence melt of hairpins on a sequencing array, two-state fit, raised by 9.35 °C to match UV melts; settings: sodium 0.088 M
Outline: as §1

Sequence	folding enthalpy [1]	Tm [2]
GCCAAACCGAAAGGTGGC (((..(((....))))))	-32 kcal/mol	55.4 °C
GATCTTGATCAAGATC ((((((....))))))	-40.9 kcal/mol	49.7 °C
GGGGGAGAAATCCCCC ((((((....))))))	-29.9 kcal/mol	65.5 °C
GGCGGGACGAAAGTCGCC (((..(((....))))))	-28.6 kcal/mol	59.5 °C
GCATGAGCGAAAGCTTGC (((..(((....))))))	-14.1 kcal/mol	45.6 °C
CGGGCGGAAACGCTGCCG ((((((....)))..)))	-16.8 kcal/mol	45.8 °C
GATGGCGGAAACGTCATC ((((.((....)).))))	-43.7 kcal/mol	55.3 °C
GCGAGATCTCGC ((((....))))	-35.4 kcal/mol	54.1 °C
GCTCAAGGAAACCTGAGC (((((.(....).)))))	-35.4 kcal/mol	46.9 °C
GGACTGGGAAACCAGCCC ((.((((....)))).))	-20.5 kcal/mol	50.4 °C
GTTACCGGAAACGGTAGC (.(((((....))))).)	-18.9 kcal/mol	50.4 °C
GGTGGACGAAAGTCGACC (((.(((....))).)))	-39.9 kcal/mol	57.2 °C
GGCGAACGAAAGTTAGCC (((.(((....))).)))	-34.4 kcal/mol	59.8 °C
GATCAACGATTGATC ((((((...))))))	-19.8 kcal/mol	36.3 °C
GATCGATTTATCGATC ((((((....))))))	-44.8 kcal/mol	59.7 °C
GCAGAGCGAAAGCGCCGC ((.(.((....)).).))	-28.2 kcal/mol	64 °C
CGCATACGGAAACGTGCG (((..(((....))))))	-30.2 kcal/mol	48.9 °C
GCAGTGCGAAAGCATGGC ((..(((....)))..))	-19.2 kcal/mol	54 °C
GTAGCGGGAAACCGTTGC (.(.(((....))).).)	-19.2 kcal/mol	35.3 °C

Sequence	folding enthalpy [1]	Tm [2]
GCCGGGCGAAAGCCGCGC ((..(((....)))..))	-15.2 kcal/mol	60.1 °C
GCGAGTTTTCGC ((((....))))	-16.5 kcal/mol	53.3 °C
GGTTCACGAAAGTGCACC (((.(((....))).)))	-29.7 kcal/mol	50.5 °C
GCGATAGGAAACTGTCGC ((((.((....)).))))	-50.7 kcal/mol	54.5 °C
GCAATCGAAAGATTGC ((((((....))))))	-42.2 kcal/mol	64 °C
GTGCTCGAAAGAGCCAC ((((((....))).)))	-11.2 kcal/mol	49 °C
GGTAACGAAAGTTTCACC ((((((....)))..)))	-9.74 kcal/mol	28.8 °C
GCACCACGAAAGTGCTGC (((.(((....))).)))	-25.2 kcal/mol	50.5 °C
GCCTGGAAACAGGC (((((....)))))	-27.1 kcal/mol	63.4 °C
GCTTGCGGAAACACAAGC (((((.(....).)))))	-23.6 kcal/mol	46.8 °C
GCTCCCGAAAGGGGTAGC ((((((....)))..)))	-18.1 kcal/mol	48.7 °C
GCGTACCCACGC ((((....))))	-21.2 kcal/mol	53.1 °C
GCGAAAGGAAACTTTTGC ((.((((....)))).))	-32.1 kcal/mol	45.9 °C
GCGCTCGAAAGAGAACGC ((((((....)))..)))	-30.8 kcal/mol	50.4 °C
GCTGCAGGAAACCGCAAC (.(((.(....).))).)	-14.6 kcal/mol	27.3 °C
GCGGTCGAAAGACGCCGC ((((((....)))..)))	-19.9 kcal/mol	56.4 °C
GTAGCGGGAAACTGCTAC (((((.(....).)))))	-37.1 kcal/mol	53.6 °C
GCAACTCGAAAGAGTGC (((.(((....))))))	-33.5 kcal/mol	55.8 °C
GCAGACGAAAGTCGTGC ((((((....))).)))	-24.1 kcal/mol	54.1 °C
